# High-throughput results from PubChem.
# GPR7 antag – human neuropeptides B/W receptor 1 antagonism; P48145; GPR7-expressing cells, fluorescence antagonist assay; inhibition, % at 4.4 µM; 290,000 tested, 1.1% active; AID 1861; in the data active = inhibition above about 16%, passing the limit was not always enough;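 note: cells stimulated with the agonist NPW; 0% = agonist with vehicle and 100% = vehicle without agonist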
# Target sequence (P48145 whole entry, looked up): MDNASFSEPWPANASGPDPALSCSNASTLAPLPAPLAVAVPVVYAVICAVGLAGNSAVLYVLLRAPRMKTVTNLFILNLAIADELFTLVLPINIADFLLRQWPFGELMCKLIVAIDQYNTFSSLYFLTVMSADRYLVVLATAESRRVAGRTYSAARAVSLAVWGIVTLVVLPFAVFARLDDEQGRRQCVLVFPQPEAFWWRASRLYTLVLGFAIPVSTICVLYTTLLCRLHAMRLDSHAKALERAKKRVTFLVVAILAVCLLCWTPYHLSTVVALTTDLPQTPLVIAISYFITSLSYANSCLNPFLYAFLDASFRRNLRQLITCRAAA
# T cruzi inh – T. cruzi replication inhibition | T. cruzi beta-gal in NIH3T3, luminescence, 90 h | inhibition, % (concentration not given with the values) | 300,000 tested, 1.4% active;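 active = mean inhibition across valid replicates above about 55%, limit read from the data; inconclusive = mean below that limit but half or more replicates reach it; inactive = mean below it, under half of replicates reach it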;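 note: signal also drops with host cell toxicity which is not excluded here; 0% = plate median of DMSO wells and 100% = zero luminescence signal; higher percent means less beta-gal luminescence so fewer parasites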
#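 Read-out: Parasite load inhibition, % | Test system: Mouse NIH/3T3 fibroblasts infected with β-gal-expressing T. cruzi Tulahuen C4 | Amount: 5,000 cells/well | Medium: DMEM, 2% fetal bovine serum | Signal: GalScreen β-gal luminescence, detergent lysis, 60 min | Timing: 3 h attach, ≥90 h co-culture | Also added: Tulahuen C4 trypomastigotes, 5000/well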
# 697 NFkB inh – inhibitors of the PMA/ionomycin-induced NF-kB reporter in 697 B cells | 697 B-cell NF-kB luciferase reporter, 16 h | inhibition, % at 4 µM | 330,000 tested, 0.33% active | AID 435022; in the data active = inhibition above about 35%
# HSF1 inh – HSF1 inhibition | NIH3T3-HGL HSE-luciferase, MG132-induced, luminescence 8 h; active compounds read low | activity change, negative = inhibition, % at 7.5 µM (by protocol) | 300,000 tested, 0.77% active | AID 2098;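 active = more than half of replicate wells show activity change below -50%, luminescence cut by over half; inconclusive = some wells, but at most half, below -50%; inactive = no replicate well below -50%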;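 note: luciferase reports HSF-1 transcriptional activity via heat shock element; 0% = median of DMSO wells and -100% = zero luminescence signal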
# Jurkat NFkB inh – inhibitors of the PMA/ionomycin-induced NF-kB reporter in Jurkat cells; PMA/ionomycin-induced NF-kB luciferase reporter, luminescence; inhibition, % at 4 µM; 330,000 tested, 0.53% active; AID 435003; in the data active = inhibition above about 50%
# HSF1 activator – increases HSF-1 driven luciferase reporter signal; 300,000 tested, 1.7% active; activation, % at 9 µM; NIH3T3-HGL HSF-1 luciferase reporter, MG132, 8 h; 100% = twice DMSO control signal;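 active = mean replicate activation of at least 50% with a set share of replicates each reaching 50%; inconclusive = only one of those two conditions met; inactive = mean below 50% and too few replicates reaching it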;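 note: 0% = median of the neutral control wells and 100% = twice that signal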
# GPR7 antag cf – human GPR7 antagonism, confirmation assay; shares compounds with GPR7 antag; AID 1952; inhibition, % at 4.4 µM; 2,400 tested, 52% active; GPR7-expressing cells, calcium fluorescence antagonist mode; in the data active = inhibition above about 24%;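 note: stimulated with the GPR7 agonist NPW; 0% = agonist plus vehicle and 100% = vehicle alone without agonist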
# MCHR1 antag – MCHR1 (human) antagonism in GPR7 counter-screen; 2,400 tested, 62% active; MCHR1-expressing cells, fluorescence antagonist assay; shares compounds with GPR7 antag; inhibition, % at 4.4 µM; in the data active = inhibition above about 22%;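 note: 0% = vehicle with agonist and 100% = vehicle without agonist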
# Starred values were filed as active, the others as inactive; ? = inconclusive; nt = no result shown. The list is not random: actives were taken first. Their share in the collection is about 4.8%.
SMILES,GPR7 antag,T cruzi inh,697 NFkB inh,HSF1 inh,Jurkat NFkB inh,HSF1 activator,GPR7 antag cf,MCHR1 antag
Clc1ccc(Cn2ncc3c(N4CCCC4)ncnc32)cc1,24.5*,3.2,4.7,-7.2,-3.4,-21.2,19.4,7.2
COC(=O)c1ccc(COc2cccc3c2CCN(Cc2cccc(C)c2)C3=O)o1,21.9*,6.1,-15.0,2.8,22.7,0.2,43.3*,69.7*
Cn1c(=O)c(NCCO)c2c3c(cccc31)C(=O)c1ccccc1-2,61.5*,9.0,1.1,-2.1,5.1,9.2,59.5*,81.8*
Cc1nnc2c(N3CCN(CCO)CC3)nc3ccccc3n12,6.5,1.0,-1.3,-3.7,9.8,-3.8,nt,nt
COc1cc(CCC(=O)Nc2c(C(=O)N3CCN(c4ccccc4)CC3)oc3ccccc23)on1,-2.7,15.1,-17.2,3.8,20.2,5.3,nt,nt
C=CCc1cc(Cl)ccc1OCCOCCN(C)C,39.9*,17.7,-6.8,-0.4,-2.3,-3.4,7.5,12.5
O=C(CSc1ccccc1)Nc1ccc2c(c1)C(=O)NC2=O,26.6*,-28.2,5.3,-9.8,10.4,-7.2,37.0*,36.0*
CSc1cccc(NC(=O)Cc2ccccc2[N+](=O)[O-])c1,26.8*,-10.2,5.3,1.9,4.6,5.2,-8.8,7.7
COc1ccc(C2Nc3ccccc3C(=O)N2Cc2ccco2)cc1COc1ccccc1F (stereo not drawn),26.0*,31.8,-25.9,35.7,5.1,76.0*,25.3*,36.1*
COc1cccc(-n2ccnc2SCC(=O)Nc2ccccc2F)c1,21.3*,1.2,12.2,?,3.6,-61.2,18.0,3.0
CCc1nnc(N/N=C/c2ccc(O)c(OC)c2)n1N,-3.8,5.2,21.8,20.3,-1.6,38.7,nt,nt
CS(=O)(=O)N1CCc2cc(-c3csc(NC(=O)Cc4cccs4)n3)ccc21,38.6*,60.3*,17.6,-6.9,49.6,-3.2,69.4*,82.6*
Cc1nc(C)c(-c2nnc(-c3ccc(C(C)(C)C)cc3)o2)cc1C(=O)NN,-8.9,-12.6,-38.3,4.0,-3.4,-14.4,nt,nt
C(=C\c1ccccc1)/CSc1nnc(-c2ccncc2)n1Cc1ccco1,-6.7,20.2,5.2,20.1,2.5,9.6,nt,nt
O=C(Cc1nc2ccccc2s1)c1ccc(O)cc1O,25.3*,1.9,-155.8,3.4,-52.0,28.7,7.8,3.6
Oc1ccc(/C=N/NC(=S)NC2CC3CCC2C3)cc1 (stereo not drawn),2.4,1.3,-249.0,34.3,-19.9,26.8,nt,nt
O=C(c1ccccc1)c1ccc(Cn2cc(CCCO)nn2)cc1,1.1,-30.3,-18.1,-1.3,28.5,-9.3,nt,nt
Cc1cc(Cl)ccc1OC(C)C(=O)N1CCCN(C(=O)C(C)Oc2ccc(Cl)cc2C)CC1 (stereo not drawn),32.3*,38.2,-3.4,18.4,15.2,35.7,62.8*,70.8*
CCS(=O)(=O)c1nc(S(=O)(=O)c2ccc(C)cc2)c(N2CCC(C)CC2)s1,21.7*,7.8,-13.8,-88.9*,-6.1,-91.5,15.3,49.3*
O=C1Nc2ccccc2N(O)N1c1cc(-c2ccccc2)[nH]n1,3.8,-4.7,-5.9,28.2,-2.7,40.2,nt,nt
Cc1cccc(NCc2nc3ccccc3n2C)c1,1.2,8.3,-100.6,12.7,-94.1,-11.4,nt,nt
O=[N+]([O-])c1cccc(-c2nc3ccccc3s/c2=N/O)c1,31.4,3.4,-31.2,-1.6,-0.8,12.6,45.1*,40.5*
Cc1ccc(C(=O)N2CCC3(CC2)Oc2ccc(F)cc2C(=O)C32CC(c3ccc(Cl)cc3)=NO2)s1 (stereo not drawn),nt,22.1,-0.7,-12.9,25.7,-18.8,nt,nt
COc1ccc(CCC(=O)OCC(=O)c2c(N)n(CC(C)C)c(=O)n(C)c2=O)cc1,28.4*,13.3,-25.5,-8.4,12.1,-13.4,43.7*,59.8*
Cc1cccc2cc(CN(Cc3cccnc3)C(=S)NCCCN(C)C)c(=O)[nH]c12,1.6,-17.3,-2.7,-5.4,-10.4,1.2,nt,nt
SMILES,GPR7 antag,T cruzi inh,697 NFkB inh,HSF1 inh,Jurkat NFkB inh,HSF1 activator,GPR7 antag cf,MCHR1 antag
CCc1cc2cc(C)ccc2nc1SCC(=O)NC1CCCC1,-12.9,21.7,5.1,-1.2,-2.4,10.3,nt,nt
CCN(CC(=O)Nc1cccc(C#N)c1)CC(=O)Nc1cccc(OC)c1,27.3*,0.4,-11.2,-5.5,0.2,0.3,29.6*,16.7
COCCNC(=O)CSc1nc(-c2ccccc2)cs1,12.6,-9.7,1.7,11.0,-22.0,2.9,nt,nt
Cc1ccc(N(CC(=O)Nc2ccc(-c3nc4ccc(C)cc4s3)cc2)S(C)(=O)=O)cc1,3.3,6.9,-144.3,19.2,-125.3,22.9,nt,nt
O=C(NC1CCCN(Cc2ccc(Cl)cc2)C1)c1c(F)ccc(F)c1F (stereo not drawn),-18.4,44.6,-2.6,6.2,2.8,8.6,nt,nt
COc1ccc(Cl)cc1NC(=O)Nc1ccccc1C(N)=O,30.2*,-27.8,16.3,11.2,6.9,26.3,9.6,20.8
COc1ccc(-n2cc(CN(C)CCO)c(-c3cccc(F)c3)n2)cc1,-2.9,16.1,8.2,-4.3,0.9,9.3,nt,nt
COc1ccc(C(=O)NCc2ccncc2)cc1S(=O)(=O)N1CCOCC1,nt,nt,1.4,nt,-15.9,nt,nt,nt
CN1/C(=C\C(=S)NC(=O)c2ccccc2Cl)C(C)(C)c2ccccc21,38.2*,42.4,-22.6,-27.8,19.6,-48.1,10.9,43.3*
COc1cc(CNC2CCCC2)cc(Cl)c1OCc1ccc(F)cc1,25.9*,33.4,3.7,-2.2,20.9,-8.3,24.8*,22.4*
COc1ccc2cc([C@H](C)C(=O)N(C)Cc3ccccc3N3CCCC3)ccc2c1,27.9*,45.5,2.3,3.9,-8.0,-5.8,3.7,49.8*
CC(=O)Nc1ccc(NC(=O)C2CCCCC2C(=O)O)cc1 (stereo not drawn),-5.4,-27.1,10.1,-5.4,7.1,-0.6,nt,nt
C=CCSc1nsc(NC(=O)Nc2ccc(F)cc2)n1,35.6*,35.2,-39.0,17.1,-1.5,34.7,61.3*,61.0*
CCCS(=O)(=O)c1ccc(COC(=O)Cc2ccc([N+](=O)[O-])cc2)cc1,28.1*,1.6,-2.1,7.8,-20.9,11.7,25.4*,24.8*
COc1cccc(C=O)c1OC(=O)N1CCOCC1,-2.2,0.8,-0.4,-8.1,-13.0,-3.3,nt,nt
